Results taken from ChEMBL document CHEMBL1156886, “Exploring epidermal growth factor receptor (EGFR) inhibitor features: the role of fused dioxygenated rings on the quinazoline scaffold” (J Med Chem, 2010).
The source made the active and inactive calls. No cut-off for these calls is given here.

Key:
Format in all cases: functional, cell-based
[1] = system: A-431; assay: Cytotoxicity against human A431 cells after 72 hrs by MTT assay; conditions: A-431, 72 h
In short: (§1)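 MTT proliferation assay after 72 h continuous compound exposure in A431 (EGFR-overexpressing) and NIH3T3 (not expressing EGFR) cells. Highest concentration tested 10 μM, limited by precipitation in culture medium. IC50 not derived when inhibition stayed below 50% at 10 μM. Values are mean ± SD of at least three independent experiments.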

[2] = system: NIH3T3; assay: Cytotoxicity against mouse NIH/3T3 cells after 72 hrs by MTT assay; conditions: NIH3T3, 72 h; in short: as §1
[3] = system: A-431; assay: Antiproliferative activity against human A431 cells assessed as cell growth at 10 uM pretreated for 24 hrs measured after 68 hrs of drug removel by MTT assay
[4] = system: A-431; assay: Antiproliferative activity against exogenous EGF-induced human A431 cell growth at 0.1 uM pretreated for 24 hrs measured after 72 hrs of drug removel by MTT assay

Structure (SMILES) | IC50 [1] [µM] | IC50 [2] [µM] | Activity [3] | Activity [4]
Cc1cccc(Nc2ncnc3cc4c(cc23)OCCCO4)c1 | 6.29 | > 10 | Active | 
Fc1cc(Br)ccc1Nc1ncnc2cc3c(cc12)OCCO3 | 6.28 | 5.4 | Active | 
Fc1ccc(Nc2ncnc3cc4c(cc23)OCCO4)cc1Cl | > 10 |  |  | 
Fc1ccc(Nc2ncnc3cc4c(cc23)OCO4)cc1Cl | > 10 |  |  | 
FC(F)(F)c1cccc(Nc2ncnc3cc4c(cc23)OCO4)c1 | 8.46 | > 10 | Active | 
Cc1cccc(Nc2ncnc3cc4c(cc23)OCO4)c1 | 6.69 | > 10 | Active | 
Fc1cc(Br)ccc1Nc1ncnc2cc3c(cc12)OCO3 | > 10 |  |  | 
FC(F)(F)c1cccc(Nc2ncnc3cc4c(cc23)OCCCO4)c1 | 4.73 | > 10 | Active | 
Fc1ccc(Nc2ncnc3cc4c(cc23)OCCCO4)cc1Cl | 7.13 | > 10 | Active | 
Brc1cccc(Nc2ncnc3cc4c(cc23)OCCO4)c1 | 0.75 | > 10 | Active | 
COc1cc2ncnc(Nc3cccc(Br)c3)c2cc1OC |  | > 10 | Active | inactive
Brc1cccc(Nc2ncnc3cc4c(cc23)OCO4)c1 | 7.16 | > 10 | Active | 
Fc1cc(Br)ccc1Nc1ncnc2cc3c(cc12)OCCCO3 | > 10 |  |  | 
Cc1cccc(Nc2ncnc3cc4c(cc23)OCCO4)c1 | 0.67 | 5.8 | Active | 
Brc1cccc(Nc2ncnc3cc4c(cc23)OCCCO4)c1 | 8.17 | > 10 | Active | 
FC(F)(F)c1cccc(Nc2ncnc3cc4c(cc23)OCCO4)c1 | 0.77 | 7.1 | Active | 
